Experimental data pooled from the literature.
Cell line: MCF7
Effect on: cell growth or viability

| Compound | technique | concentration | time | quantity | value |
| --- | --- | --- | --- | --- | --- |
| COc1ccc(-c2cc(-c3ccc(C)cc3)nc3c2c(=O)n(C)c(=O)n3C)cc1OC | MTT |  | 48 h | IC50 | 29.5 µM |
| COc1ccc(COC[C@@](O)(CNCc2ccc(F)cc2)[C@@H]2CC[C@@H](C)C[C@H]2OCc2ccc(OC)cc2)cc1 | MTT | 10 µM | 72 h | inhibition | 94.5% |
| COc1cc2ncnc(Nc3ccc4c(c3)/C(=C/c3ccccc3)C(=O)N4)c2cc1OC | MTT |  |  | IC50 | 18.6 µM |
| C[C@@H]1CC[C@@H]([C@](O)(CNCc2ccc(F)cc2)COCc2ccc(F)cc2)[C@H](OCc2ccc(F)cc2)C1 | MTT | 10 µM | 72 h | inhibition | 93.7% |
| CC(=NNC(=O)c1cccnc1)c1ccc(Nc2nnc(-c3ccc(Cl)cc3)c3ccccc23)cc1 | MTT | 0.312 µM | 24 h | viability | 100% |
| CO[C@H]1C[C@@H]2CC[C@@H](C)[C@@](O)(O2)C(=O)C(=O)N2CCCC[C@H]2C(=O)O[C@H]([C@H](C)C[C@@H]2CC[C@@H](OCCO)[C@H](OC)C2)CC(=O)[C@H](C)/C=C(\C)[C@@H](O)[C@@H](OC)C(=O)[C@H](C)C[C@H](C)/C=C/C=C/C=C/1C |  |  | 5 days | EC50 | 0.0014 µM |
| CC(=O)Nc1ccc(/C(C)=N/N=c2\sc(C(C)=O)nn2-c2ccc(C)cc2)cc1 | MTT | 2.5 µM |  | viability | 34.6% |
| CC(=O)Nc1ccc(Oc2nnc(-c3ccc(Cl)cc3)c3ccccc23)cc1 | MTT | 5 µM | 24 h | viability | 3.72% |
| COc1ccc(-c2cc(-c3ccc(Cl)cc3)c3c(=O)n(C)c(=O)n(C)c3n2)cc1 | MTT |  | 48 h | IC50 | 14.4 µM |
| CCN1CCN(Cc2ccc(Nc3ncc(F)c(-c4cc(F)c5nc(C)n(C(C)C)c5c4)n3)nc2)CC1 |  |  | 5 days | EC50 | 0.009 µM |
| C[C@@H]1CC[C@@H]([C@](C)(O)CNCc2ccccc2F)[C@H](OCc2ccccc2)C1 | MTT | 30 µM | 72 h | inhibition | 89.6% |
| CC(=NNC(N)=S)c1ccc(Nc2nnc(-c3ccc(Cl)cc3)c3ccccc23)cc1 | MTT | 0.156 µM |  | cell death | 49.5% |
| Cc1ccc(-c2cc(-c3ccc(N(C)C)cc3)c3c(=O)[nH]c(=O)[nH]c3n2)cc1 | MTT |  | 48 h | IC50 | 10.1 µM |
| COc1cc2ncnc(Nc3ccc4c(c3)/C(=C/c3cccc(Cl)c3)C(=O)N4C)c2cc1OC | MTT |  |  | IC50 | 4.62 µM |
| C[C@@H]1CC[C@@H]([C@](C)(O)CNCc2cccc3ccccc23)[C@H](OCc2ccccc2)C1 | MTT | 30 µM | 72 h | inhibition | 92.2% |
| O=C(Nc1ccc(Oc2nnc(-c3ccc(Cl)cc3)c3ccccc23)cc1)c1ccccc1 | MTT | 2.5 µM |  | cell death | 93.4% |

| Compound | technique | concentration | time | quantity | value |
| --- | --- | --- | --- | --- | --- |
| CN(C)C(=O)c1cc2cnc(Nc3ccc(N4CCNCC4)cn3)nc2n1C1CCCC1 |  |  | 5 days | EC50 | 0.101 µM |
| CC(=O)c1nn(-c2ccccc2Cl)/c(=N/N=C(\C)c2ccc(NC(=O)c3ccccc3)cc2)s1 | MTT | 78 nM |  | viability | 47.5% |
| COc1ccc(-c2cc(-c3cc(OC)ccc3OC)c3c(=O)[nH]c(=O)[nH]c3n2)cc1 | MTT |  | 48 h | IC50 | 14.3 µM |
| COc1cccc2c1C(=O)c1c(O)c3c(c(O)c1C2=O)C[C@@](O)(C(=O)CO)C[C@@H]3O[C@H]1C[C@H](N)[C@H](O)[C@H](C)O1 | MTT | 100 µM | 48 h | inhibition | 96.8% |
| CCOC(=O)c1nn(-c2cccc(Cl)c2)/c(=N/N=C(\C)c2ccc(NC(=O)c3ccccc3)cc2)s1 | MTT | 1.25 µM |  | viability | 2.59% |
| COc1ccc(-c2cc(-c3ccc(Br)cc3)c3c(=O)n(C)c(=O)n(C)c3n2)cc1 | MTT |  | 48 h | IC50 | 29.4 µM |
| O=C1CC[C@H](N2Cc3cc(N4CCN(CC5CCN(c6ccc([C@@H]7c8ccc(O)cc8CC[C@@H]7c7ccccc7)cc6)CC5)CC4)ccc3C2=O)C(=O)N1 | ATP luminescence |  | 5 days | GI50 | 0.0033 µM |
| COc1ccc(-c2cc(-c3ccc(Br)cc3)c3c(=O)[nH]c(=O)[nH]c3n2)cc1 | MTT |  | 48 h | IC50 | 9.94 µM |
| O=C(Nc1ccc(Oc2nnc(-c3ccc(Cl)cc3)c3ccccc23)cc1)c1cccc([N+](=O)[O-])c1 | MTT | 5 µM |  | cell death | 92.1% |
| C[C@@H]1CC[C@@H]([C@](C)(O)CNCc2ccccc2)[C@H](OCc2ccccc2)C1 | MTT | 30 µM | 72 h | inhibition | 98% |
| CC(=NNC(=O)c1ccncc1)c1ccc(Nc2nnc(-c3ccc(Cl)cc3)c3ccccc23)cc1 | MTT | 2.5 µM | 24 h | viability | 5.58% |
| C[C@@H]1CC[C@@H]([C@](O)(CNCc2ccccc2)COCc2ccc(F)cc2)[C@H](OCc2ccc(F)cc2)C1 | MTT | 30 µM | 72 h | inhibition | 100% |
| COC(=O)COc1c(Cc2cc(C(C)(C)CC(C)(C)C)cc(-n3nc4ccccc4n3)c2OCC(=O)OC)cc(C(C)(C)CC(C)(C)C)cc1-n1nc2ccccc2n1 | MTT |  |  | GI50 | 3.18 µM |
| C[C@@H]1CC[C@@H]([C@@](O)(CNCc2cccc3ccccc23)COCc2ccccc2)[C@H](OCc2ccccc2)C1 | MTT | 10 µM | 72 h | inhibition | 82.9% |
| CC(=O)c1nn(-c2ccc(C)cc2)/c(=N/N=C(\C)c2ccc(NC(=O)c3ccccc3)cc2)s1 | MTT | 5 µM |  | viability | 6.47% |
